Key:
Assay type in all cases: ADME, organism-based
Settings in all cases: in vivo
Homo sapiens [1] = assay: Drug excretion in healthy white human with SLCO1B1 521TT/CYP2C8*1/*1 combined genotype treated with 2 mg, po repaglinide
Summary of the method: (§1)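 Urine was collected before a single 2 mg oral dose and over 0–4, 4–8, 8–12, 12–16 and 16–24 h. Metabolites M1 and M4 were measured by LC-MS/MS. With no reference standards, amounts were expressed in arbitrary units as the peak area ratio to diclofenac internal standard. Ae0-24h is the sum of amounts over the collection periods.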

Homo sapiens [2] = assay: Drug excretion in healthy white human with SLCO1B1 521TC/CYP2C8*1/*1 combined genotype treated with 2 mg, po repaglinide; summary of the method: as §1
Homo sapiens [3] = assay: Drug excretion in healthy white human with SLCO1B1 521TT/CYP2C8*1/*3 combined genotype treated with 2 mg, po repaglinide; summary of the method: as §1
Homo sapiens [4] = assay: Drug excretion in healthy white human with SLCO1B1 521TC/CYP2C8*1/*3 combined genotype treated with 2 mg, po repaglinide; summary of the method: as §1
Homo sapiens [5] = assay: Drug excretion in healthy white human with SLCO1B1 521CC/CYP2C8*1/*3 combined genotype treated with 2 mg, po repaglinide; summary of the method: as §1
Homo sapiens [6] = assay: Drug excretion in healthy white human with SLCO1B1 521TT/CYP2C8*3/*3 combined genotype treated with 2 mg, po repaglinide; summary of the method: as §1
[7] = Drug excretion in healthy white human urine with CYP2C8*1/*1 genotype at 2 mg, po up to 24 hrs; summary of the method: as §1
[8] = Drug excretion in healthy white human urine with CYP2C8*1/*3 genotype at 2 mg, po up to 24 hrs; summary of the method: as §1
[9] = Drug excretion in healthy white human urine with CYP2C8*3/*3 genotype at 2 mg, po up to 24 hrs; summary of the method: as §1
Homo sapiens [10] = assay: Drug excretion in healthy white human urine at 2 mg, po up to 24 hrs; summary of the method: as §1
Homo sapiens [11] = assay: Drug excretion in healthy white human with SLCO1B1 521TC/CYP2C8*3/*3 combined genotype treated with 2 mg, po repaglinide; summary of the method: as §1
Homo sapiens [12] = assay: Drug excretion in healthy white human with SLCO1B1 521CC/CYP2C8*3/*3 combined genotype treated with 2 mg, po repaglinide; summary of the method: as §1

CCOc1cc(CC(=O)N[C@@H](CC(C)C)c2ccccc2N2CCCC(O)C2)ccc1C(=O)O (some centres undefined)
Ae (Homo sapiens [1]): 181.7 a.u. | Ae (Homo sapiens [2]): 191.7 a.u. | Ae (Homo sapiens [3]): 226.4 a.u. | Ae (Homo sapiens [4]): 197.8 a.u. | Ae (Homo sapiens [5]): 155.1 a.u. | Ae (Homo sapiens [6]): 79.4 a.u. | Ae [7]: 184.2 a.u. | Ae [8]: 212.4 a.u. | Ae [9]: 336.7 a.u. | Ae (Homo sapiens [10]): 217.8 a.u. | Ae (Homo sapiens [11]): 471.7 a.u. | Ae (Homo sapiens [12]): 268.6 a.u.

CCOc1cc(CC(=O)N[C@@H](CC(C)C)c2ccccc2N)ccc1C(=O)O
Ae (Homo sapiens [1]): 57 a.u. | Ae (Homo sapiens [2]): 39.9 a.u. | Ae (Homo sapiens [3]): 47.5 a.u. | Ae (Homo sapiens [4]): 33.3 a.u. | Ae (Homo sapiens [5]): 41.4 a.u. | Ae (Homo sapiens [6]): 53.1 a.u. | Ae [7]: 52.8 a.u. | Ae [8]: 42.6 a.u. | Ae [9]: 53.3 a.u. | Ae (Homo sapiens [10]): 48.3 a.u. | Ae (Homo sapiens [11]): 52.8 a.u. | Ae (Homo sapiens [12]): 29.1 a.u.

Reference: ChEMBL document CHEMBL3526119, “Effect of the CYP2C8 genotype on the pharmacokinetics and pharmacodynamics of repaglinide” (Drug Metab Dispos, 2011)
